According to ChEMBL document CHEMBL5120742, “Multi-target weapons: diaryl-pyrazoline thiazolidinediones simultaneously targeting VEGFR-2 and HDAC cancer hallmarks” (RSC Med Chem, 2021):

Legend:
Histone deacetylase 4 [1] = target: T1, Histone deacetylase 4 (Homo sapiens, UniProt P56524); assay: Inhibition of recombinant human N-terminal His6-SUMO-tagged C-terminal SII-tagged HDAC4 expressed in Escherichia coli (BL21) DE3 pLysS cells assessed as residual activity at 50 uM using BocLys(trifluoroacetyl)-AMC as substrate incubated for 30 mins by fluorescence assay relative to control
T1 sequence (P56524 whole entry): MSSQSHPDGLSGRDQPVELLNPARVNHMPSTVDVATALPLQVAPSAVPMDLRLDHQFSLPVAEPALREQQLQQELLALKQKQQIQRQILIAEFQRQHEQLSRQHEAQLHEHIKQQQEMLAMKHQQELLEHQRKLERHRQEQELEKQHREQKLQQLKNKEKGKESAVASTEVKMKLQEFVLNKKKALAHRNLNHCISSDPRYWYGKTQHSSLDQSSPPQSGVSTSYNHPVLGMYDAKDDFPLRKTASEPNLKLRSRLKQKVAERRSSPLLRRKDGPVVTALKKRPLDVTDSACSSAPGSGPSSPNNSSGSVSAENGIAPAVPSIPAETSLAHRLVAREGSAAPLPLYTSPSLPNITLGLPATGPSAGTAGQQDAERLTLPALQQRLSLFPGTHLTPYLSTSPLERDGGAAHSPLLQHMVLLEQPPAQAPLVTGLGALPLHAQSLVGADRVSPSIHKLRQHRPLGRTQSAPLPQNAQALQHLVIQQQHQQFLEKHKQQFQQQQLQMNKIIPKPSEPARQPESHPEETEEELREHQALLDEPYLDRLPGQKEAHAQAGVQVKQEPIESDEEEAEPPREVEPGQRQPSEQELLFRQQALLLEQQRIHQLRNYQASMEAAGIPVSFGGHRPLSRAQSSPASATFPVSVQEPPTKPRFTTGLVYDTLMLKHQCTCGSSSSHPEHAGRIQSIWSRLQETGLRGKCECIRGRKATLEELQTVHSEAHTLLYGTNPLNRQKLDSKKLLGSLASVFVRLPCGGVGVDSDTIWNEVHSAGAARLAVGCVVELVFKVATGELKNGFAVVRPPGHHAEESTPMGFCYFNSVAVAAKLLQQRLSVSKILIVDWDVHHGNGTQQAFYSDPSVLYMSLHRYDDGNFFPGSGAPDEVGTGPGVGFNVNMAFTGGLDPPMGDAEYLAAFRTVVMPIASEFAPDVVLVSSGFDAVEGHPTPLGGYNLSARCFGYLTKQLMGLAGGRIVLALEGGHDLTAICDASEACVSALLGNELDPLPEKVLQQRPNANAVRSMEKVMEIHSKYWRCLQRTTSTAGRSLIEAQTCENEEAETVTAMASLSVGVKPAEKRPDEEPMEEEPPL
Procedure, shortened: (§1)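 Catalytic-domain HDAC4 (His6-SUMO/SII-tagged) and full-length codon-optimized human HDAC8 were expressed in E. coli BL21 DE3 pLysS from pET14b. Both were assayed in a two-step fluorogenic format with Boc-Lys(trifluoroacetyl)-AMC, followed by trypsin development. Compounds were screened first at 50 µM for residual activity.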

[2] = target: T2, Histone deacetylase 8 (Homo sapiens) (UniProt Q9BY41); assay: Inhibition of recombinant human N-terminal His6-SUMO-tagged C-terminal SII-tagged HDAC8 expressed in Escherichia coli (BL21) DE3 pLysS cells assessed as residual activity at 50 uM using BocLys(trifluoroacetyl)-AMC as substrate incubated for 30 mins by fluorescence assay relative to control; procedure, shortened: as §1
T2 sequence (whole entry): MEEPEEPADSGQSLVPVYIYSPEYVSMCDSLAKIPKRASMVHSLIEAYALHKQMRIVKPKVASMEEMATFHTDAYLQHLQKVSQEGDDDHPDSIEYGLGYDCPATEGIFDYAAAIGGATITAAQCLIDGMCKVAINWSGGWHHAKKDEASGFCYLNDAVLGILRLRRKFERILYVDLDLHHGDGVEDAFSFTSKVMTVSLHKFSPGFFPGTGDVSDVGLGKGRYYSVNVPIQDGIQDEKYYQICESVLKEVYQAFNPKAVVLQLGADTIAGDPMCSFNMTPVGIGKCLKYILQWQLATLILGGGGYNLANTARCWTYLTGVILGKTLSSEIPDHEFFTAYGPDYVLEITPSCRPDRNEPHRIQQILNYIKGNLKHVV

Histone deacetylase 4 [3] = target: T1, Histone deacetylase 4; assay: Inhibition of recombinant human N-terminal His6-SUMO-tagged C-terminal SII-tagged HDAC4 expressed in Escherichia coli (BL21) DE3 pLysS cells using BocLys(trifluoroacetyl)-AMC as substrate incubated for 30 mins by fluorescence assay; procedure, shortened: as §1
Histone deacetylase 8 = target: T3, Histone deacetylase 8 (Homo sapiens, UniProt Q9BY41); assay: Inhibition of recombinant human N-terminal His6-SUMO-tagged C-terminal SII-tagged HDAC8 expressed in Escherichia coli (BL21) DE3 pLysS cells using BocLys(trifluoroacetyl)-AMC as substrate incubated for 30 mins by fluorescence assay; procedure, shortened: as §1
T3 sequence (Q9BY41 whole entry): T2 sequence (whole entry)

Histone deacetylase 2 = Histone deacetylase 2 (Homo sapiens, UniProt Q92769); assay: Inhibition of recombinant human HDAC2 Boc-Lys(acetyl)-AMC as substrate incubated for 30 mins by fluorescence assay
Chain of Histone deacetylase 2 (Q92769 whole entry): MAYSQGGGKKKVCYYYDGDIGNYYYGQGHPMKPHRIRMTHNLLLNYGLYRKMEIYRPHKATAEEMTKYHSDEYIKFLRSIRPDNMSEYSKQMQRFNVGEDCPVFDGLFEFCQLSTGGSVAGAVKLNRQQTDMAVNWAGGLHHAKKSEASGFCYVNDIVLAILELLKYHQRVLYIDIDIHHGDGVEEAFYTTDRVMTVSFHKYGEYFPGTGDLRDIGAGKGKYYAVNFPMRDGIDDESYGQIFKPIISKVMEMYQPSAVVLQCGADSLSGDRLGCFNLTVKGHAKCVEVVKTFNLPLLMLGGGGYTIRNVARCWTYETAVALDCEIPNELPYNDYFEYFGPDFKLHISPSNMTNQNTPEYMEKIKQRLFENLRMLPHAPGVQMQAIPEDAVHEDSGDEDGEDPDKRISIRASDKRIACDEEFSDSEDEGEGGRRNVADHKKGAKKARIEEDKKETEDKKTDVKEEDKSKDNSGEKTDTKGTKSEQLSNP
Procedure, shortened: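 Two-step fluorogenic assay with recombinant HDAC1, 2, 3 or 6. Deacetylation of Boc-Lys(acetyl)-AMC is followed by trypsin conversion of the deacetylated product to a fluorescent signal.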

Histone deacetylase 7 = target: T4, Histone deacetylase 7 (Homo sapiens, UniProt Q8WUI4); assay: Inhibition of recombinant human N-terminal GST-tagged HDAC7 (518 to end residues) expressed in baculovirus infected sf9 insect cells using BocLys(trifluoroacetyl)-AMC as substrate incubated for 30 mins by fluorescence assay
T4 sequence (Q8WUI4 whole entry): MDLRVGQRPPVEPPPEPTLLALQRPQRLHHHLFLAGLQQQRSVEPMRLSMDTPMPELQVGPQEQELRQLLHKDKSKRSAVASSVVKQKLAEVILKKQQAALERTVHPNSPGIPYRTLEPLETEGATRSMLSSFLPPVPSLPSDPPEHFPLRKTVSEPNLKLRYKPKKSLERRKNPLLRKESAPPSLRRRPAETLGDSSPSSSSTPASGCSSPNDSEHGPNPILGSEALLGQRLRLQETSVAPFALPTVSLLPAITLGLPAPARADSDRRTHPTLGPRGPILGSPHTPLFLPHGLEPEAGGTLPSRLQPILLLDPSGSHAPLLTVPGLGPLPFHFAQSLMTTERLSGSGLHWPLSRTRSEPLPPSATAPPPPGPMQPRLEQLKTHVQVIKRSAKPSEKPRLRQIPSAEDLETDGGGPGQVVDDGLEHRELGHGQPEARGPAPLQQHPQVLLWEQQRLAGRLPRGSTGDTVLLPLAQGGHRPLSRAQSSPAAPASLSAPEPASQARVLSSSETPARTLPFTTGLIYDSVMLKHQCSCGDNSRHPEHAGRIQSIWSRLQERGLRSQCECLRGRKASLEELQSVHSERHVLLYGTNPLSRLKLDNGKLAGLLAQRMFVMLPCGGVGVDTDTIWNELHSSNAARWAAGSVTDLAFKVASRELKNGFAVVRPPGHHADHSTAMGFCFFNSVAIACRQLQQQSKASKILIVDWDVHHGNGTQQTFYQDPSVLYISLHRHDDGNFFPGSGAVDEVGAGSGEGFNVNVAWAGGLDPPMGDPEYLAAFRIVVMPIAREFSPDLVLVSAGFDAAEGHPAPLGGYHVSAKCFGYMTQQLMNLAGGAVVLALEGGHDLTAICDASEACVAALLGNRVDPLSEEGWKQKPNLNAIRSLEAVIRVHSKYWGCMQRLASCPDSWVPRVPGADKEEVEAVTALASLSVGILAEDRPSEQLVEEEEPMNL
Procedure, shortened: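 Recombinant HDAC7 was tested in a two-step fluorogenic assay. Boc-Lys(trifluoroacetyl)-AMC serves as substrate, then trypsin releases the fluorophore.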

[4] = Cytotoxicity against HUVEC cells assessed as reduction in cell viability after 96 hrs by MTT assay; conditions: human

Row | SMILES | Activity (Histone deacetylase 4 [1]) | Activity [2] | IC50 (Histone deacetylase 4 [3]) | IC50 (Histone deacetylase 8) | IC50 (Histone deacetylase 2) | IC50 (Histone deacetylase 7) | IC50 at 96 h [4]
1 | O=C1NC(=O)/C(=C\c2ccc(OCC(=O)N3N=C(c4ccc(F)cc4)CC3c3ccco3)cc2)S1 (stereo unspecified) | 36% | 45% | 880 nM | > 50 µM | > 50 µM | > 50 µM | 700 nM
2 | O=C1NC(=O)/C(=C\c2ccc(OCC(=O)N3N=C(c4ccc(F)cc4)CC3c3ccc(Cl)c(Cl)c3)cc2)S1 (stereo unspecified) | 13% | 22% | 800 nM | 25 µM | 21 µM | 6.7 µM | 2000 nM
3 | O=C1NC(=O)/C(=C\c2ccc(OCC(=O)N3N=C(c4ccccc4)CC3c3ccc(Cl)c(Cl)c3)cc2)S1 (stereo unspecified) | 5.9% | 9.4% | 700 nM | 10 µM | 13 µM | > 50 µM | > 10000 nM
